≈ marks a conversion by molar mass, not a printed value.
Tests used:
[1] = tested on: Aspergillus fumigatus; assay: Minimum inhibitory concentration (MIC) to Aspergillus fumigatus after 48 hr; type: functional; settings: Aspergillus fumigatus, 48 h; read-out: MIC
Procedure, shortened: (§1)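 Antifungal susceptibility read visually; MIC taken as lowest drug concentration giving 90–100% inhibition of visible growth relative to drug-free controls, read over 48 h, or after 24 h where footnoted. Organisms: C. parapsilosis, C. albicans, Cryptococcus neoformans, C. glabrata, Aspergillus fumigatus, Aspergillus flavus.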

[2] = tested on: Cryptococcus neoformans; assay: Minimum inhibitory concentration against Cryptococcus neoformans after 48 hours; type: functional; procedure, shortened: as §1
[3] = tested on: Candida parapsilosis; assay: Minimum inhibitory concentration (MIC) to Candida parapsilosis after 48 hr; type: functional; settings: Lodderomyces parapsilosis, 48 h; read-out: MIC; procedure, shortened: as §1
[4] = tested on: Candida albicans; assay: Minimum inhibitory concentration (MIC) to Candida albicans after 48 hr; type: functional; procedure, shortened: as §1
[5] = tested on: Aspergillus flavus; assay: Minimum inhibitory concentration (MIC) against Aspergillus flavus after 24 hours; type: functional; settings: Aspergillus flavus, 24 h; read-out: MIC; procedure, shortened: as §1
[6] = tested on: Nakaseomyces glabratus; assay: Minimum inhibitory concentration (MIC) to Candida glabrata after 48 hours; type: functional; settings: Nakaseomyces glabratus, 48 h; read-out: MIC; procedure, shortened: as §1
[7] = Maximum plasma concentration was determined; type: ADME, organism-based
Procedure, shortened: (§2)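 Mice dosed iv at 5 mg/kg or orally at 20 mg/kg, n = 3; drug concentrations measured in plasma/serum over time to derive half-life, Cmax, total body clearance, steady-state volume and oral bioavailability.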

[8] = Volume of steady state concentration was determined; type: ADME, organism-based; settings: in vivo; read-out: Vss; procedure, shortened: as §2
[9] = Total body clearance was determined; type: ADME, organism-based; settings: in vivo; procedure, shortened: as §2
[10] = Half life period was measured upon intravenous administration (5 mg/kg); type: ADME, organism-based; settings: in vivo; procedure, shortened: as §2
[11] = Half life period was measured upon oral administration (20 mg/kg); type: ADME, organism-based; settings: in vivo; procedure, shortened: as §2
[12] = Oral bioavailability; type: ADME, organism-based; settings: eutheria, in vivo; procedure, shortened: as §2

Compound	MIC [1]	MIC [2]	MIC [3]	MIC [4]	MIC [5]	MIC [6]	Cmax [7]	Vd [8]	clearance [9]	half-life [10]	half-life [11]	bioavailability [12]
C=C(Cl)CN1C[C@H](OCC23C[C@@H]4[C@H](C)CC[C@H]4C4(C=O)CC2C=C(C(C)C)[C@@]34C(=O)O)OC[C@H]1C(F)(F)F	> 128 µg/mL	> 128 µg/mL	> 128 µg/mL	< 0.06 µg/mL	> 128 µg/mL	1 µg/mL (≈ 1.79 µM)	–	–	–	–	–	–
CC(C)CN1C[C@H](OCC23C[C@@H]4[C@H](C)CC[C@H]4C4(C=O)CC2C=C(C(C)C)[C@@]34C(=O)O)OC[C@H]1C	> 128 µg/mL	32 µg/mL (≈ 65.6 µM)	> 128 µg/mL	< 0.06 µg/mL	> 128 µg/mL	1 µg/mL (≈ 2.05 µM)	–	–	–	–	–	–
C=C(C#N)CN1C[C@H](OCC23C[C@@H]4[C@H](C)CC[C@H]4C4(C=O)CC2C=C(C(C)C)[C@@]34C(=O)O)OC[C@H]1C	> 128 µg/mL	4 µg/mL (≈ 8.05 µM)	> 128 µg/mL	0.25 µg/mL (≈ 0.503 µM)	128 µg/mL (≈ 258 µM)	1 µg/mL (≈ 2.01 µM)	–	–	–	–	–	–
CC(C)C1=CC2CC3(C=O)[C@@H]4CC[C@@H](C)[C@H]4CC2(CO[C@H]2CN[C@H](C)CO2)[C@]13C(=O)O	> 128 µg/mL	> 128 µg/mL	> 128 µg/mL	8 µg/mL (≈ 18.5 µM)	> 128 µg/mL	64 µg/mL (≈ 148 µM)	–	–	–	–	–	–
CC(C)C1=CC2CC3(C=O)[C@@H]4CC[C@@H](C)[C@H]4CC2(CO[C@H]2CN(C/C=C\Cl)[C@H](C)CO2)[C@]13C(=O)O	> 128 µg/mL	128 µg/mL (≈ 253 µM)	> 128 µg/mL	0.125 µg/mL (≈ 0.247 µM)	> 128 µg/mL	1 µg/mL (≈ 1.98 µM)	–	–	–	–	–	–
CC(C)C1=CC2CC3(C=O)[C@@H]4CC[C@@H](C)[C@H]4CC2(CO[C@H]2CN(C4C=CCCC4)[C@H](C)CO2)[C@]13C(=O)O (stereo partly drawn)	> 128 µg/mL	> 128 µg/mL	> 128 µg/mL	2 µg/mL (≈ 3.91 µM)	> 128 µg/mL	8 µg/mL (≈ 15.6 µM)	–	–	–	–	–	–
C=C(Cl)CN1C[C@H](OCC23C[C@@H]4[C@H](C)CC[C@H]4C4(C=O)CC2C=C(C(C)C)[C@@]34C(=O)O)O[C@H](C)C1	> 128 µg/mL	> 128 µg/mL	8 µg/mL (≈ 15.8 µM)	< 0.06 µg/mL	4 µg/mL (≈ 7.9 µM)	0.125 µg/mL (≈ 0.247 µM)	–	0.49 L/kg	13 mL/min/kg	26.4 min	–	–
CC(C)C1=CC2CC3(C=O)[C@@H]4CC[C@@H](C)[C@H]4CC2(CO[C@H]2CN(CC4CC4)[C@H](C)CO2)[C@]13C(=O)O	> 128 µg/mL	> 128 µg/mL	> 128 µg/mL	2 µg/mL (≈ 4.12 µM)	> 128 µg/mL	8 µg/mL (≈ 16.5 µM)	–	–	–	–	–	–

More lines, now with the values ahead:

MIC [1]	MIC [2]	MIC [3]	MIC [4]	MIC [5]	MIC [6]	Cmax [7]	Vd [8]	clearance [9]	half-life [10]	half-life [11]	bioavailability [12]	Compound
> 128 µg/mL	128 µg/mL (≈ 264 µM)	> 128 µg/mL	8 µg/mL (≈ 16.5 µM)	> 128 µg/mL	64 µg/mL (≈ 132 µM)	–	–	–	–	–	–	C=CC(=O)N1C[C@H](OCC23C[C@@H]4[C@H](C)CC[C@H]4C4(C=O)CC2C=C(C(C)C)[C@@]34C(=O)O)OC[C@H]1C
64 µg/mL (≈ 123 µM)	0.5 µg/mL (≈ 0.961 µM)	8 µg/mL (≈ 15.4 µM)	< 0.06 µg/mL	1 µg/mL (≈ 1.92 µM)	0.25 µg/mL (≈ 0.481 µM)	–	–	–	–	–	–	C=C(Cl)CN1C[C@H](OCC23C[C@@H]4[C@H](C)CC[C@H]4C4(C=O)CC2C=C(C(C)C)[C@@]34C(=O)O)O[C@H](C)[C@H]1C
> 128 µg/mL	> 128 µg/mL	> 128 µg/mL	< 0.06 µg/mL	> 128 µg/mL	1 µg/mL (≈ 1.82 µM)	–	–	–	–	–	–	CC(C)C1=CC2CC3(C=O)[C@@H]4CC[C@@H](C)[C@H]4CC2(CO[C@H]2CN(C/C=C\Br)[C@H](C)CO2)[C@]13C(=O)O
128 µg/mL (≈ 233 µM)	< 0.06 µg/mL	4 µg/mL (≈ 7.27 µM)	< 0.06 µg/mL	4 µg/mL (≈ 7.27 µM)	0.125 µg/mL (≈ 0.227 µM)	–	–	–	–	–	–	C=C(Br)CN1C[C@H](OCC23C[C@@H]4[C@H](C)CC[C@H]4C4(C=O)CC2C=C(C(C)C)[C@@]34C(=O)O)OC[C@H]1C
32 µg/mL (≈ 59.9 µM)	< 0.06 µg/mL	2 µg/mL (≈ 3.74 µM)	< 0.06 µg/mL	2 µg/mL (≈ 3.74 µM)	< 0.06 µg/mL	3880 ng/mL	1.6 L/kg	20 mL/min/kg	96 min	186 min	83%	C=C(Cl)CN1C[C@H](OCC23C[C@@H]4[C@H](C)CC[C@H]4C4(C=O)CC2C=C(C(C)C)[C@@]34C(=O)O)OC[C@H]1C(C)C
64 µg/mL (≈ 120 µM)	0.25 µg/mL (≈ 0.47 µM)	4 µg/mL (≈ 7.52 µM)	< 0.06 µg/mL	4 µg/mL (≈ 7.52 µM)	0.125 µg/mL (≈ 0.235 µM)	–	–	–	–	–	–	C=C(Cl)CN1C[C@H](OCC23C[C@@H]4[C@H](C)CC[C@H]4C4(C=O)CC2C=C(C(C)C)[C@@]34C(=O)O)O[C@@H]2CCC[C@H]21

— ChEMBL document CHEMBL1136700, “Identification of a broad-spectrum azasordarin with improved pharmacokinetic properties” (Bioorg Med Chem Lett, 2003)
